Bioassay records: PubChem BioAssay, several laboratories
Hits are enriched below; roughly 1.3% of the tested compounds scored in any of these assays.
Casp6 inh = blocks human caspase-6 cleavage activity; 350,000 compounds, 0.53% hits; AID 686996; purified caspase-6, Z-VEID-R110 cleavage fluorescence; P55212; inhibition, % at 12.5 µM;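 active = mean inhibition across replicates at least about 35%, with every replicate also reaching that limit, limit read from the data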;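 note: 0% = median of neutral control wells and 100% = no fluorescence left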
Target sequence (P55212 24-179 limits assumed): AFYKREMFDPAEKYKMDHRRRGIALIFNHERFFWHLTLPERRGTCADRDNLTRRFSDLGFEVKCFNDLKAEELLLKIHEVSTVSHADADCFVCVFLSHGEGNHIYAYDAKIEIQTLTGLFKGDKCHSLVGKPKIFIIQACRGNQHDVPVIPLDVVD
Target sequence (P55212 194-293 limits assumed): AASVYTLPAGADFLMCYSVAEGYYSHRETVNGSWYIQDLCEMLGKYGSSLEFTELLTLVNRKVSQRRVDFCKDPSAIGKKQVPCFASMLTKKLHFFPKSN
TDP2 absorb = TDP2 (human) inhibition, absorbance primary screen; O95551; recombinant TDP2, T5PNP hydrolysis, p-nitrophenol absorbance 415 nm; inhibition, % at 12.8 µM; 370,000 compounds, 0.34% hits; AID 720702;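 active = inhibition above the mean of all tested compounds plus 3 SD, set per campaign, cut at about 25% in these data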;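 note: 0% = DMSO with enzyme and 100% = buffer with substrate but no TDP2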
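System: recombinant human TDP2 / Amount: 120 nM TDP2 per well / Also added: 5 mM T5PNP chromogenic substrate / Doses: 12.8 µM single point, 1% DMSO / Incubation: 2 h at 37 °C / Detection: p-Nitrophenol epi absorbance / Evaluation: % inhibition relative to enzyme-containing and enzyme-free wells / Repeats: singlicate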
LEDGF integ inh = blocks HIV-1 LEDGF/p75-dependent DNA integration; TR-FRET IN-LEDGF/p75 DNA integration, Eu/Cy5; inhibition, % at 3.7 µM; 370,000 compounds, 0.64% hits;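 active = inhibition above the screen-wide mean plus 3 SD, cut at about 13% in these data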;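 note: signal is the Cy5 over europium emission ratio at 671 and 618 nm; 0% = plate median of compound wells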
ASAP1 GAP inh = blocks human ASAP1-stimulated Arf1 GTP hydrolysis | GDP FP detection | inhibition, % at 16.5 µM | 360,000 compounds, 0.19% hits | AID 624377;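 note: 0% = vehicle with enzyme and substrate and 100% = no enzyme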
ARFGAP1 inhibitor = inhibitors of rat ARFGAP1. Q62848. Arfgap1-stimulated ARF1 GTP hydrolysis, GDP FP detection. inhibition, % at 16.5 µM. 360,000 compounds, 0.26% hits. AID 651572;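 active = inhibition above a per-plate limit, mean inhibition of low control wells plus 3 SD, cut at about 25% in these data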;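 note: 0% = DMSO wells with enzyme and 100% = wells lacking Arfgap1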
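Material: rat Arfgap1 catalytic domain, aa 1-136; also added: human ARF1(Δ1-17)-GTP substrate; compound dosing: one concentration, 16.5 µM, DMSO 1.26%; incubation: GTP hydrolysis reaction 2 h at 25 °C; measured by: Tracer-displacement fluorescence polarization with EDTA stop, 620/688 nm; evaluation: % inhibition from polarization; repeats: one replicate per compound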
ARFGAP1 inh conf = confirmation of rat ARFGAP1 inhibitors; AID 651608; 890 compounds, 30% hits; shares compounds with ARFGAP1 inhibitor; inhibition, % at 16.5 µM; ARFGAP1-stimulated ARF1 GTP hydrolysis, GDP tracer FP;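 active = average inhibition over triplicates above the hit cutoff set in the earlier primary screen, cut at about 25% in these data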;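 note: 0% = Arfgap1 plus ARF1-GTP with DMSO and 100% = wells lacking Arfgap1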
CASP1 counter = selectivity counter-screen: inhibitors of human caspase-1 | purified caspase-1, Z-YVAD-R110 cleavage fluorescence | shares compounds with Casp6 inh | 100 tested, under 10 active | activity change, negative = inhibition, % at 35 µM;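 active = compounds lowering fluorescence whose fitted half-maximal concentration is no more than twice their top tested dose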
Target sequence (P29466 whole entry, looked up): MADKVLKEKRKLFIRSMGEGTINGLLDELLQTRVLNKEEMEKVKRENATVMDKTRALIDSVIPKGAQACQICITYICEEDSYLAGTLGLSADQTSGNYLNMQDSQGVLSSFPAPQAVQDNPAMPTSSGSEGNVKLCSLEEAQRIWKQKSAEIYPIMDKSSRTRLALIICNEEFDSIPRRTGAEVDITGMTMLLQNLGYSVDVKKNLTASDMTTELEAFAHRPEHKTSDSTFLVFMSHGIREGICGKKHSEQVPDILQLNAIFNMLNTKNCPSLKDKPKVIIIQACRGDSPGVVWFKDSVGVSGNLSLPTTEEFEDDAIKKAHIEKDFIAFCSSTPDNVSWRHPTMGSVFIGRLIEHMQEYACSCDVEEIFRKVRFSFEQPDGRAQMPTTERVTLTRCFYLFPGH
TDP2 confirm = confirmation of human TDP2 inhibitors. recombinant human TDP2, absorbance read-out. 1,100 compounds, 22% hits. inhibition, % at 12.8 µM. shares compounds with TDP2 absorb;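 note: 0% = vehicle with enzyme and 100% = no enzyme buffer only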
IN multimer act = HIV-1 integrase multimerization activation, counter-screen; 2,000 compounds, 17% hits; shares compounds with LEDGF integ inh; TR-FRET HIV-1 integrase multimerization, biochemical; activation, % at 7.7 µM; AID 1053131; in the data active = activation above about 8.9%
TR-FRET interf = optically interferes with TR-FRET readout in LEDGF counter-screen. shares compounds with LEDGF integ inh. TR-FRET optical interference counterscreen, HIV-1 IN multimerization. inhibition, % at 7.7 µM. 2,000 tested, under 10 active. AID 1053135;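 active = inhibition above the mean over all tested compounds plus 3 SD, which no compound reached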;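 note: 0% = integrase with antibodies and DMSO and 100% = antibodies without integrase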
LEDGF integ conf = LEDGF/p75-dependent HIV-1 integration inhibition, confirmation; inhibition, % at 3.7 µM; AID 1053136; 2,000 compounds, 36% hits; shares compounds with LEDGF integ inh; TR-FRET LEDGF/p75-dependent HIV-1 integration, biochemical; in the data active = inhibition above about 14%
The depositor's hits bear a star; · = not tested or not shown. Cut-off read from the data, not from the text of the source, unless noted: active = inhibition above about 25%; inactive = the rest.

SMILES	Casp6 inh	TDP2 absorb	LEDGF integ inh	ASAP1 GAP inh	ARFGAP1 inhibitor	CASP1 counter	others
CCOC(=O)c1sc2nc(OCCN3CCOCC3)cc(C)c2c1N	82*	-10	-3	-5	2	5
COc1cc(NCCCCC(C)N)c2nccc(C)c2c1 (stereo unspecified)	93*	9	12	-2	5	-5
Oc1cc(O)cc(C=Cc2ccc(O)c(O)c2)c1	76*	-11	51*	5	-5	-8	IN multimer act=43*;TR-FRET interf=-217;LEDGF integ conf=42*
Cc1ccc(NC(=O)CN(C)C(=O)c2cccc(-n3cccc3)c2)cc1	82*	-11	2	2	8	11
O=C(C[C@@H]1C[C@H]2c3cc(NC(=O)NC4CCCCC4)ccc3O[C@H]2[C@H](CO)O1)NCc1ccccn1	75*	·	·	·	·	1
CC1CCCCN1c1ncnc2ccccc12 (stereo unspecified)	·	3	-4	-7	3	·
COc1ccc2c(CC(=O)NC(Cc3ccc(Cl)cc3)C(=O)O)cc(=O)oc2c1C (stereo unspecified)	4	7	-5	5	-7	·
COc1ccc(OC)c(CCNC(=O)c2cccc(NC3=NC4CS(=O)(=O)CC4S3)c2)c1 (stereo unspecified)	-3	2	-2	-3	1	·
CC(=O)Nc1cc(NC(C)=O)cc(C(=O)OC(C)C(=O)Nc2ccc(S(=O)(=O)N3CCCC3)cc2)c1 (stereo unspecified)	13	0	-2	-1	9	·
Cc1[nH][nH]c(=O)c1C(c1c(C)[nH][nH]c1=O)c1cn(C)c2ccccc12	35	49*	0	1	25*	·	ARFGAP1 inh conf=1;TDP2 confirm=21
Cc1ccccc1N(CC(=O)Nc1ccc(F)cc1)S(C)(=O)=O	·	3	0	-7	0	·
O=C1[C@@H]2Cc3c([nH]c4ccccc34)CN2C(=O)CN1CCO	0	2	-3	3	-1	·
CS(=O)(=O)N(CC(=O)N1CCCCCC1)c1ccccc1	·	7	1	-6	-9	·
CC(C)C1C(=O)N(Cc2cn(CCC3OCCCO3)nn2)CCS(=O)(=O)N1Cc1ccc(-c2ccc(Cl)c(Cl)c2)cc1 (stereo unspecified)	1	-3	3	-10	11	·
COCCNC(=O)C(=O)Nc1cc2c3c(c1)C(C)C(=O)N3CCC2 (stereo unspecified)	-1	-6	-8	-11	-7	·
NC1=NC2=C(CCCC2)C2(CCCCC2)S1	·	1	1	-6	0	·
CCCCN(C(=O)c1cccc(-n2cccc2)c1)c1c(N)n(CCC)c(=O)[nH]c1=O	41*	2	2	-3	1	8
COc1cccc(N=Cc2c[nH][nH]c2=O)c1	·	2	0	-6	-10	·
CC(C)=CCC1=C(OCC(=O)O)C(=O)c2ccccc2C1=O	·	47*	25*	18	25*	·	ARFGAP1 inh conf=-5;TDP2 confirm=67*;IN multimer act=4;TR-FRET interf=-12;LEDGF integ conf=57*
Cc1cccc(NC(=O)CNC(=O)c2cccc(-n3cccc3)c2)c1C	83*	-11	5	3	5	0
Cc1ccc(S(=O)c2ccc([N+](=O)[O-])c3nonc23)cc1 (stereo unspecified)	91*	6	10	-15	-9	21
CCCc1nc2c(=O)n(C)c(=O)nc-2n(C)n1	96*	95*	-18	-15	-10	-12	TDP2 confirm=87*
Cn1nc(-c2ccccn2)nc2c(=O)n(C)c(=O)nc1-2	95*	91*	-24	-1	-6	-3	TDP2 confirm=85*
COc1ccc(NC(=O)CN(C)C(=O)c2cccc(-n3cccc3)c2)cc1	51*	20	5	-2	0	-3
COCCn1c(SCc2ccccc2F)nc2ccccc2c1=O	-2	-3	-1	8	13	·
SMILES	Casp6 inh	TDP2 absorb	LEDGF integ inh	ASAP1 GAP inh	ARFGAP1 inhibitor	CASP1 counter	others
COC(=O)[C@]1(C)N[C@H](CN(C)C(=O)Nc2ccc(F)cc2)[C@@H]2C(=O)N(C)C(=O)[C@@H]21	12	1	3	-5	-10	·
COc1ccc(CNS(=O)(=O)CCNCc2ccccc2OC)cc1	0	-9	4	-2	52*	·	ARFGAP1 inh conf=3
CCNC(=O)c1ccc(CSc2ccc(Cl)cc2)cc1	2	-8	0	7	18	·
Cc1cccc(C)c1NC(=O)CN(C)CC(=O)Nc1cc(Cl)ccc1C#N	0	-5	1	-12	5	·
COC(=O)c1cc2c(-c3ccccc3)c(C)c3ccccn3c-2c1C(=O)OC	·	-2	3	-12	2	·
COc1cc(NC(C)CCCNC(C)C)c2ncccc2c1OC (stereo unspecified)	38*	16	14*	-3	7	1
CCCN(C(=O)c1cccc(-n2cccc2)c1)c1c(N)n(Cc2ccccc2)c(=O)[nH]c1=O	71*	-2	3	13	11	9
Cc1cc(=O)n(C2CCS(=O)(=O)C2)[nH]1 (stereo unspecified)	5	70*	22*	-1	29*	·	ARFGAP1 inh conf=-8;TDP2 confirm=26*;IN multimer act=-2;TR-FRET interf=9;LEDGF integ conf=0
Cc1ccc(NC(=S)N/N=C/c2c(C)nn(-c3ccccc3)c2N2CCCC2)cc1	-1	6	4	7	4	·
CCN(CC)CCCNc1nc(-c2ccccc2)nc2ccccc12	·	6	-5	0	-5	·
Cc1ccc(-n2nc3ccc(NC(=O)c4ccco4)cc3n2)cc1	·	5	2	-6	30*	·	ARFGAP1 inh conf=13
CC(NC1=CC(=O)c2cccnc2C1=O)C(O)c1ccccc1 (stereo unspecified)	100*	57*	36*	17	27*	·	ARFGAP1 inh conf=-9;TDP2 confirm=71*;IN multimer act=4;TR-FRET interf=-12;LEDGF integ conf=66*
